# From PubChem BioAssay
# LMPTP inh: blocks human LMPTP phosphatase | recombinant LMPTP-A, OMFP fluorogenic substrate, fluorescence intensity | inhibition, % at 20 µM | AID 651560 | 360,000 tested, 0.22% active | P24666;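 active = compounds that cut the enzyme signal by at least half of the control window in the single-dose screen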;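 note: plate controls were DMSO wells with enzyme plus substrate for no effect and substrate without enzyme for full effect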
#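 material = LMPTP-A | quantity = 0.625 nM enzyme | reagent = OMFP substrate, 400 µM final | buffer or medium = Bis-Tris pH 6.0, DTT, detergent | detection = endpoint fluorescence intensity from OMFP dephosphorylation | dosing = single 20 µM dose | read-out basis = % inhibition relative to no-enzyme and uninhibited control wells | control set = no-enzyme and uninhibited controls | timing = 50 min at room temperature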
# Scp1 inh: blocks human Scp-1 phosphatase activity | 340,000 tested, 0.88% active | Q9GZU7 | Recombinant Scp1, phosphopeptide, malachite green phosphate absorbance | inhibition, % at 20 µM | AID 493091;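 active = inhibition above about 50% at 20 µM, limit read from the data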;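 note: plate controls were DMSO wells with enzyme for no effect and wells lacking enzyme for full effect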
#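 Test system: SCP-1 catalytic domain; Buffer or medium: Acidic Tris acetate buffer with magnesium and detergent; Also added: Phosphorylated 17-residue peptide substrate; Compound: single 20 µM dose, 1% DMSO; Schedule: enzyme reaction 45 min at room temperature, colour 5 min, stabilisation 30 min; Signal: Phosphate-binding colour reagent, absorbance read at 630 nm.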
# DNMT1 block: DNMT1 (human) enzyme inhibition; 360,000 tested, 0.83% active; P26358; inhibition (reported as % activation of signal), % at 10 µM; AID 588458; DNMT1 molecular beacon, Hinp1I cleavage, fluorescence; in the data active = inhibition above about 50%
# SUMO1-SIM PPI: modulators of human SUMO1-mediated protein-protein interactions | P63165 | SUMO1 binding to a labelled peptide, TR-FRET, 1 h | inhibition, % at 20 µM | 360,000 tested, 0.33% active; in the data active = inhibition above about 37%
# Target sequence (P63165 whole entry, looked up): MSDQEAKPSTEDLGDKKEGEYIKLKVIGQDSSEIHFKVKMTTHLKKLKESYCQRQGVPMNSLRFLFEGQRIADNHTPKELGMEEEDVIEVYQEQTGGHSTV
# STEP inh: inhibitors of human striatal-enriched phosphatase STEP. inhibition, % at 20 µM. AID 588621. recombinant STEP, OMFP fluorogenic substrate, fluorescence. 360,000 tested, 0.25% active. P54829;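 active = inhibition at 20 µM, scaled per plate between control wells, above about 37%, limit read from the data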;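 note: 0% = DMSO with enzyme and substrate and 100% = substrate only without enzyme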
# Target sequence (P54829 whole entry, looked up): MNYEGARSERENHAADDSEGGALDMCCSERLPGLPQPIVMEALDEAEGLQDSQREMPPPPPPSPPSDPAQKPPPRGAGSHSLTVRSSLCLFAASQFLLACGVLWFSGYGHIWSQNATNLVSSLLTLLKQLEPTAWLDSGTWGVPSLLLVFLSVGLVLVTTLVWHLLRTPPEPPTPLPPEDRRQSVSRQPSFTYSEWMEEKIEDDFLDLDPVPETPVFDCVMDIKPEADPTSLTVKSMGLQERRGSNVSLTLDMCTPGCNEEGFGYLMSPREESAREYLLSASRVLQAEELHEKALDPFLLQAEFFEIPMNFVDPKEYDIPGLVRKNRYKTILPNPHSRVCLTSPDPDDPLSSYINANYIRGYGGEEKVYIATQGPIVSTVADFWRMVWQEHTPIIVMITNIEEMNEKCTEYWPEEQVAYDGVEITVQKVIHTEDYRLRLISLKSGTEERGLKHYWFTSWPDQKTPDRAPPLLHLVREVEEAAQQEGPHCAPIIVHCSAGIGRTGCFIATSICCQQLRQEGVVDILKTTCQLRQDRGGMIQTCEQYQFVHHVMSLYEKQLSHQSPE
#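 System: STEP phosphatase, cell-free reaction; Buffer or medium: Bis-Tris pH 6.0 buffer with DTT, detergent; Incubation: 20 min at room temperature, dark; Measured by: fluorescence, 480/540 nm.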
# Scp-1 conf: confirmation of human Scp-1 phosphatase inhibitors | shares compounds with Scp1 inh | recombinant SCP-1 catalytic domain, phosphate release, malachite green absorbance | inhibition, % at 20 µM | 2,500 tested, 61% active | AID 540281;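 note: plate controls were DMSO with enzyme for no effect and buffer wells lacking enzyme for full effect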
# Scp-1 MG ctr: colorimetric interference in Scp-1 counter-screen; 2,500 tested, under 10 active; shares compounds with Scp1 inh; apparent inhibition (interference), % at 20 µM; AID 540313; Colorimetric interference counterscreen, malachite green absorbance 630 nm;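 note: compounds added after enzyme reaction finished so only phosphate colour detection is probed; plate controls were DMSO wells with completed Scp-1 reaction for no effect and substrate wells lacking enzyme for full effect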
# Scp-1 Tm shift: validation of human Scp-1 inhibitors by thermal shift binding; shares compounds with Scp1 inh; Recombinant SCP1, Sypro Orange thermal shift Tm; thermal shift relative to vanadate control, % at 40 µM; 1,500 tested, 25% active; AID 540329;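 active = substances whose mean melting-temperature shift, as a percentage of the reference inhibitor's shift, reaches about 5.3%, limit read from the data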;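 note: 0% = Tm of DMSO wells and 100% = Tm with sodium orthovanadate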
# * = called active by the depositor; x = no result given. This is a sample that favours compounds with a hit; in the whole collection about 1.7% have one here.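 Rule for the calls, unless noted: active = inhibition of at least 30% at 20 µM; inactive = the rest.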
SMILES,LMPTP inh,Scp1 inh,DNMT1 block,SUMO1-SIM PPI,STEP inh,Scp-1 conf,Scp-1 MG ctr,others
CCOc1cc(C(=O)OCC(=O)c2c[nH]c3ccccc23)ccc1OCC(=O)N1CCOCC1,0,-9,-8,4,1,x,x,
Cc1ccc(C)c(NC(=O)CN(C)C(=O)c2cc(-c3cccs3)nn2-c2ccccc2)c1,3,56*,-4,1,1,-9,-8,
C[N+](C)(C)CC/C=C1/c2ccccc2CSc2ccccc21,0,77*,-3,3,2,82*,-13,Scp-1 Tm shift=-4
CCC(C)N(C(=O)CN1C(=O)NC2(CCc3ccccc32)C1=O)C1CCS(=O)(=O)C1 (centres undefined),0,-3,3,4,-1,x,x,
CCOC(=O)c1c(-n2c(C)cc(C=O)c2C)sc2c1CCCC2,0,0,-3,-3,3,x,x,
CCC(C)c1ccccc1NC(=O)c1cccc(-n2cnnn2)c1 (centres undefined),0,73*,-4,-2,-3,-1,-10,
CC(NC(=O)OCc1ccccc1)c1ccccc1 (centres undefined),0,-11,-1,-4,0,x,x,
Nc1cccc2c1C(=O)c1ccc(Cl)cc1C2=O,31,50*,31,-17,4,26,-6,
Cc1ccc(NC(=O)NCCCN2CCCC2=O)cc1,-2,0,0,-3,0,x,x,
CCCCSc1nc(N)nc2c1ncn2C1OC(CO)C(O)C1O (centres undefined),-1,11,1,-3,1,x,x,
CCCCN(C(=O)c1cc2c(s1)CCC2)c1c(N)n(CCC)c(=O)[nH]c1=O,3,60*,33,1,4,50*,-1,Scp-1 Tm shift=2
CC(=O)NC1CC2CCCC(C1)N2C(=O)Nc1ccc(Cl)cc1 (centres undefined),-1,x,2,4,2,x,x,
CCCCCCC(NC(=O)Cc1ccc2ccccc2c1)C(=O)O (centres undefined),-2,-1,6,11,-3,x,x,
CCc1cccc(NC(=O)C2CCCN2S(=O)(=O)c2ccc3c(c2)n(C)c(=O)c(=O)n3C)c1 (centres undefined),-1,27,2,0,-2,x,x,
O=C(Nc1cc(Cl)cc(Cl)c1)N[C@@H]1CC[C@@H](CCNS(=O)(=O)c2cccc(F)c2)O[C@@H]1CO,1,x,x,0,x,x,x,
COc1ccc2c(c1)[N+](C)(C)C(C)(C)C=C2C,-2,93*,-4,1,-2,86*,-12,Scp-1 Tm shift=-21
Cc1ccc(C(=O)N2CCN(c3ncnc4c(C)csc34)CC2)cc1,1,58*,0,2,0,4,-1,
CC1CC(C)CN(C(=O)COC(=O)/C=C/c2cccc([N+](=O)[O-])c2)C1 (centres undefined),-1,3,0,-29,1,x,x,
Cc1cc(C)n2nc(SC(C)C(=O)N3CC(C)OC(C)C3)nc2n1 (centres undefined),-1,11,-1,-19,0,x,x,
CC(C)NC(=O)N(C)C[C@H]1Oc2ccc(NS(=O)(=O)c3cn(C)cn3)cc2C(=O)N([C@H](C)CO)C[C@@H]1C,-2,82*,10,6,-5,6,-9,
O=C1NC(=S)S/C1=C1\Sc2ccccc2N1CCCS(=O)(=O)O,-1,-2,9,5,6,x,x,
Cn1cnc(C(=O)N2CCN(c3ccccc3)CC2)c1C(=O)N1CCN(c2ccccc2)CC1,-2,96*,8,1,-1,84*,-16,Scp-1 Tm shift=-12
CCCOC(=O)c1ccc(OCC(O)CN2C(=O)NC(C)(C)C2=O)cc1 (centres undefined),0,65*,1,-3,-1,-8,-7,
COc1ccc(C=C2C(=O)OC(C)(C)OC2=O)cc1OC,-2,-4,0,-2,0,x,x,
CCOC(=O)/C=C1\CC(C(=O)OCC)Oc2ccccc21 (centres undefined),-2,1,4,-7,-2,x,x,
SMILES,LMPTP inh,Scp1 inh,DNMT1 block,SUMO1-SIM PPI,STEP inh,Scp-1 conf,Scp-1 MG ctr,others
N/C(=N\NC(=O)c1cccc(F)c1)c1cc2ccccc2oc1=O,0,53*,3,-24,13,72*,-17,Scp-1 Tm shift=-2
OC(c1ccc(Cl)c(Cl)c1)c1ncc(-c2ccccc2F)[nH]1 (centres undefined),-1,x,4,0,-2,x,x,
Cn1c(SCC(=O)NCc2ccco2)nnc1-c1ccc(S(=O)(=O)N2CCOCC2)cc1,0,65*,13,5,2,49*,-17,Scp-1 Tm shift=-4
Cc1cc(Nc2ccc(Cl)cc2)n(-c2cccc(Cl)c2)n1,2,-2,-7,1,3,x,x,
CN1CCN(C(=O)c2cccc(S(=O)(=O)N3CCCC3)c2)CC1,2,-7,7,0,2,x,x,
CCc1ccc(NC(=O)C(=O)N/N=C(\C)CC(=O)NCc2ccc(Cl)cc2)cc1,0,80*,17,-1,-2,-3,-10,
COc1ccc2nc(Nc3nc(CSc4nnnn4-c4ccccc4)cc(=O)[nH]3)nc(C)c2c1,2,83*,-6,0,4,10,-7,
CCN(CC)S(=O)(=O)c1cc(NC(=O)C2CC(=O)N(Cc3ccccc3)C2)ccc1Cl (centres undefined),-7,-13,-4,-22,5,-22,-17,
O=C(CN1C(=O)/C(=C/c2cccc(Cl)c2)SC1=S)NC1C=CS(=O)(=O)C1 (centres undefined),2,-1,4,-15,1,x,x,
CCOC(=O)c1cnc2nc(NCc3ccc(OC)c(OC)c3)[nH]n2c1=O,11,54*,2,9,23,31*,-8,Scp-1 Tm shift=1
Cn1nnnc1Sc1ncnc2scc(-c3ccc(C(F)(F)F)cc3)c12,0,-8,11,1,1,x,x,
O=C(CSc1nnc(-c2ccncc2)n1-c1ccc(F)cc1)NC(=O)NCc1ccco1,7,89*,68*,0,5,64*,-8,Scp-1 Tm shift=-3
